Laboratory results as given in PMC11400628 (Protein Science : A Publication of the Protein Society, 2024).
Residue numbers refer to the chain shown, from its start. Blank lines part the entries; values can stand above or below the molecule they belong to.

Assays:
CaMKIIα WT hub [1] = biological target: T1, CaMKIIα WT hub (Homo sapiens, UniProt Q9UQM7); test: Thermal shift assay; assay type: binding; details: for maximum ∆Tm: DSF, mean ± SEM, n = 3
T1 sequence (Q9UQM7 345-475): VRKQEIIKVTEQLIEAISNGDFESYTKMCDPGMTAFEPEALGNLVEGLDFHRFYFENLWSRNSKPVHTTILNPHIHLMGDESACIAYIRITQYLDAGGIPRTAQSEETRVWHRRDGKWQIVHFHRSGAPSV

CaMKIIα 6x hub [2] = biological target: T2, CaMKIIα 6x hub (Homo sapiens, UniProt Q9UQM7, E355Q/F467M/I414M/I464H/T354N/T412N); test: Intrinsic tryptophan fluorescence assay; assay type: binding; details: pIC50, quenching of intrinsic tryptophan fluorescence, purified CaMKIIα 6x hub
T2 sequence (Q9UQM7 345-475 T354N/E355Q/T412N/I414M/I464H/F467M): T1 sequence (Q9UQM7 345-475) with T10N, E11Q, T68N, I70M, I120H, F123M
Procedure, shortened: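 Purified human CaMKIIα 6x hub (residues 345–475 with six stabilising mutations). Intrinsic Trp fluorescence was read at 25°C across a test compound series (e.g. 0.43–12.1 μM). Signals were background-corrected for compound in buffer, then normalised between hub alone and the high-concentration plateau. IC50 came from a variable-slope log(inhibitor)-response fit of pooled data, n = 3.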

CaMKIIα W403L hub [3] = biological target: T3, CaMKIIα W403L hub (Homo sapiens, UniProt Q9UQM7, W403L); test: Surface plasmon resonance, immobilized CaMKIIα W403L hub; assay type: binding
T3 sequence (Q9UQM7 345-475 W403L): T1 sequence (Q9UQM7 345-475) with W59L
Procedure, shortened: (§1)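 SPR at 25°C. Purified hub (WT or W403L) was amine-coupled to the sensor in 20 mM NaAc, pH 5. Test compound was injected as twofold dilutions in MES running buffer (20 mM MES, 150 mM NaCl, 1 mM DTT, pH 6), with blank and reference-surface subtraction. Equilibrium responses versus concentration were fitted to a 1:1 Langmuir isotherm for KD. Independent experiments: WT n = 3, W403L n = 2.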

CaMKIIα WT hub [4] = biological target: T1, CaMKIIα WT hub; test: Mass photometry, CaMKIIα WT hub; details: CaMKIIα WT hub 100–500 nM, incubated with 200 μM PIPA
CaMKIIα 6x hub [5] = biological target: T2, CaMKIIα 6x hub; test: Small-angle X-ray scattering, CaMKIIα 6x hub; details: CaMKIIα 6x hub 6.7 mg/mL, PIPA 200 μM
Procedure, shortened: (§2)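 SAXS. Purified hub constructs were buffer-exchanged by spin desalting into 20 mM MES, 150 mM NaCl, 1 mM DTT, pH 6.0, with or without 200 μM test compound, and measured as dilution series of 1–7 mg/mL protein at 20–22°C. Frames were radially averaged, buffer-subtracted and merged, scaled by concentration. Curves were fitted with dodecamer, tetradecamer, mixed or stacked-dodecamer models.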

CaMKIIα WT hub [6] = biological target: T1, CaMKIIα WT hub; test: Surface plasmon resonance, immobilized CaMKIIα WT hub; assay type: binding
Procedure, shortened: as §1

CaMKIIα W403L hub [7] = biological target: T3, CaMKIIα W403L hub; test: Small-angle X-ray scattering, CaMKIIα W403L hub; details: CaMKIIα W403L hub 6.8 mg/mL, PIPA 200 μM
Procedure, shortened: as §2

CaMKIIα WT hub [8] = biological target: T1, CaMKIIα WT hub; test: Small-angle X-ray scattering, CaMKIIα WT hub; details: CaMKIIα WT hub 1.2–3.9 mg/mL; PIPA 200 μM, HOCPCA 1000 μM, 5-HDC 100 μM
CaMKIIα W403L hub [9] = biological target: T3, CaMKIIα W403L hub; test: Mass photometry, CaMKIIα W403L hub; details: CaMKIIα W403L hub 100–500 nM, incubated with 200 μM PIPA
Procedure, shortened: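 Mass photometry. The instrument was calibrated with apoferritin, BSA and […]. Purified W403L hub (1.5 mg/mL) was incubated 90 min with 200 μM test compound, then desalted into MES buffer (20 mM MES, 150 mM NaCl, 1 mM DTT, pH 6.0) plus compound. It was diluted to 500, 200 and 100 nM and recorded for 60 s, with a buffer blank before each run. Single-molecule mass histograms were built.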

CaMKIIα W403L hub [10] = biological target: T3, CaMKIIα W403L hub; test: Thermal shift assay; assay type: binding; details: DSF, mean ± SEM, n = 3
[11] = biological target: human CaMKIIα W403L hub domain (human) (UniProt Q9UQM7); test: mass photometry
CaMKIIα holoenzyme = CaMKIIα holoenzyme (Homo sapiens, UniProt Q9UQM7); test: ADP-Glo kinase assay, syntide-2 phosphorylation; assay type: biochemical; details: sub-maximal (30 nM) CaM; concentrations up to 5–10 mM
GHB binding site = details: low-affinity; ref Wellendorph et al., 2009; cited from earlier work
SAXS = biological target: the molecule itself; test: SAXS

CaMKIIα holoenzyme, sequence (Q9UQM7 whole entry): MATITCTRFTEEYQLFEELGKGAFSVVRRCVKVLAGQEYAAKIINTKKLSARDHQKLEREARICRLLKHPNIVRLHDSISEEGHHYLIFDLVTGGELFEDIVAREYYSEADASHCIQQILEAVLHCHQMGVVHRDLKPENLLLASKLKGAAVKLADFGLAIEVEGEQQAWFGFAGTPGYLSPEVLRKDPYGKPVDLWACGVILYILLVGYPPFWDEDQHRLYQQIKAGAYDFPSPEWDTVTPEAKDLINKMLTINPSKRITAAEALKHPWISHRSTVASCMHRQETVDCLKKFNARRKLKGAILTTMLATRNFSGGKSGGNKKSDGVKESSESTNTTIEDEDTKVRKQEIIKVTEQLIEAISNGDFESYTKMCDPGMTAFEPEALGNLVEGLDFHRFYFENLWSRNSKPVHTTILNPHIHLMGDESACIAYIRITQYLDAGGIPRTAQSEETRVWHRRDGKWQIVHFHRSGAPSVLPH

maximum ∆Tm (CaMKIIα WT hub [1]): 13.04 ± 0.09 °C
maximum ∆Tm less compared to 5-HDC (CaMKIIα WT hub [1]; difference PIPA vs 5-HDC): 10.7 °C
IC50 (CaMKIIα 6x hub [2]): 5.01 µM
Kd (CaMKIIα W403L hub [3]): 2.8 ± 0.13 µM
self-association of hub (SAXS) (CaMKIIα 6x hub [5]): no self‐association was detected
Kd (CaMKIIα WT hub [6]): 2.9 ± 0.6 µM
self-association of hub (SAXS) (CaMKIIα W403L hub [7]): no self‐association was detected
self-association / oligomeric state of hub (SAXS) (CaMKIIα WT hub [8]): induced self‐association
change in MW (mass photometry) (CaMKIIα W403L hub [9]): did not display any change in MW
maximum ∆Tm (CaMKIIα W403L hub [10]): 24.5 ± 0.4 °C
Molecule: O=C(O)Cc1cn2nc(-c3ccc(Cl)cc3)ccc2n1 [PIPA, 2‐(6‐(4‐chlorophenyl)imidazo[1,2‐b]pyridazine‐2‐yl)acetic acid]
molecular weight species (mass photometry) (CaMKIIα WT hub [4]): displayed a shoulder on the main peak around 220 kDa as well as a much larger species at 372 kDa

stoichiometry N [11]: 12
Molecule: human CaMKIIα W403L hub domain (from UniProt Q9UQM7 345-475) (domain or fragment)

Molecule: O=C(O)C1=CC(O)CC1 (stereo not shown) [HOCPCA, 3‐hydroxycyclopent‐1‐enecarboxylic acid, reference compound]
maximum ∆Tm (CaMKIIα WT hub [1]): 11.5 ± 0.6 °C
effect on syntide-2 substrate phosphorylation (CaMKIIα holoenzyme): neither of the compounds affected substrate phosphorylation
self-association / oligomeric state of hub (SAXS) (CaMKIIα WT hub [8]): not observed
maximum ∆Tm (CaMKIIα W403L hub [10]): 15.2 ± 1.0 °C

Molecule: CC(=O)O [acetate]
Ki (GHB binding site): > 100 µM
effect on syntide-2 substrate phosphorylation (CaMKIIα holoenzyme): neither of the compounds affected substrate phosphorylation

B1: human CaMKIIα wild-type (WT) hub domain (domain or fragment, UniProt Q9UQM7 345-475, looked up)
chain: T1 sequence (Q9UQM7 345-475)
stoichiometry N (SAXS): 12
